Marks after values point to notes of the source that are not given here.
Experiments:
Assay type in all cases: in vivo, human
[1] = Rifampin drug interaction study: eliglustat pharmacokinetics in healthy adults; conditions: single IV rifampin dose, overall statement
Safety assessments [2] = experiment: Safety assessments
Safety assessments [3] = experiment: Safety assessments; remark: listed apart in the source
Procedure, shortened: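 Open-label study in healthy adults. Safety was monitored after a single dose (Day 1), during multiple doses alone (Days 2–8), and during co-dosing (Days 9–15 with the CYP3A/P-gp inhibitor; Days 9–18 with the CYP2D6 inhibitor). Measures: treatment-emergent AEs, clinical labs, vital signs, physical exams, 12-lead ECG, 12 h continuous telemetry. An AE counted as treatment-related if possibly, probably or definitely related to study drug.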

[4] = Paroxetine drug interaction study: eliglustat pharmacokinetics in healthy adults; conditions: for AUC: AUC0-τ; for AUC / AUC(0-inf) / Cmax: mean (SD); for AUC(0-inf): AUC0-∞
Procedure, shortened: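 Open-label, fixed-sequence study in healthy CYP2D6 non-poor metabolizers. Oral test compound 84 mg, fasted: single dose Day 1, BID Days 2–8, then BID with a strong CYP2D6 inhibitor 30 mg QD Days 9–18. Plasma sampled to 36 h Day 1, 12 h Day 8, 72 h Day 18, plus pre-dose samples. LC-MS/MS, LLOQ 0.5 ng/mL. Non-compartmental PK, tmax as median (min, max); ratios from log-transformed mixed-effects model.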

[5] = rifampin study (N = 25), whole study
[6] = rifampin study (N = 25), road traffic accident, unrelated to eliglustat or rifampin
[7] = concomitant dosing of eliglustat with paroxetine
[8] = concomitant dosing of eliglustat with paroxetine, Days 9 to 18, N = 35
[9] = multiple-dose eliglustat alone, Days 2 to 8, N = 36
[10] = paroxetine study (N = 36), whole study
[11] = CYP2D6 EMs only, eliglustat 84 mg BID with paroxetine 30 mg QD
[12] = CYP2D6 non-PMs, eliglustat 84 mg BID with paroxetine 30 mg QD

Question: For CCCCCCCC(=O)N[C@H](CN1CCCC1)[C@H](O)c1ccc2c(c1)OCCO2 [eliglustat], which “effect of a single intravenous dose of rifampin on eliglustat” value [1] is on record?
Answer: The value was “no effect”.

Question: What about the tolerability (Safety assessments [2]; administered alone and with rifampin) of the same molecule?
Answer: The tolerability was “well tolerated”.

Question: What about the “subjects with moderate dizziness” value (Safety assessments [2]; after completing multiple doses of eliglustat alone) of the same molecule?
Answer: The value was 4.0%.

Question: What about the “subjects reporting an AE related to eliglustat” value (Safety assessments [2]; concomitant dosing with IV rifampin, Day 12, N = 25) of the same molecule?
Answer: The value was 4.0%.

Question: And the “subjects reporting AEs related to eliglustat” value (Safety assessments [2]; concomitant dosing with oral rifampin, Days 13 to 17, N = 24)?
Answer: The value was 8.3%.

Question: What about the “subjects with moderate nausea, vomiting, and retching” value (Safety assessments [2]; during the multiple doses of eliglustat alone) of the same molecule?
Answer: The value was 4.0%.

Question: What about the “subjects reporting treatment-related AEs” value (Safety assessments [2]; following treatment with eliglustat alone, N = 25) of the same molecule?
Answer: The value was 20.0%.

Question: What about the “Any adverse event (AE), number of events” value (Safety assessments [2]; [5]) of the same molecule?
Answer: The value was 65 N.

Question: What about the “Any adverse event (AE), number of subjects” value (Safety assessments [2]; [5]) of the same molecule?
Answer: Its value is 17 (68.0%) N (%).

Question: And the “Any treatment-related AE, number of events” value (Safety assessments [2]; [5])?
Answer: The value was 39 N.

Question: And the “Any treatment-related AE, number of subjects” value (Safety assessments [2]; [5])?
Answer: Its value is 11 (44.0%) N (%).

Question: And the “Discontinuations due to AE, number of events” value (Safety assessments [2]; [6])?
Answer: The value was 1 ^a N.

Question: And the “Discontinuations due to AE, number of subjects” value (Safety assessments [2]; [6])?
Answer: The value was 1 (4%) N (%).

Question: And the “Serious AEs, number of events” value (Safety assessments [2]; [6])?
Answer: Its value is 1 ^a N.

Question: What about the “Serious AEs, number of subjects” value (Safety assessments [2]; [6]) of the same molecule?
Answer: Its value is 1 (4%) N (%).

Question: And the “Severe AEs, number of events” value (Safety assessments [2]; [6])?
Answer: Its value is 1 ^a N.

Question: And the “Severe AEs, number of subjects” value (Safety assessments [2]; [6])?
Answer: The value was 1 (4%) N (%).

Question: And the “subjects reporting moderate AEs that were treatment-related” value (Safety assessments [2]; rifampin study overall)?
Answer: The value was 12.0%.

Question: And the tolerability (Safety assessments [3]; administered alone and with paroxetine)?
Answer: Its tolerability is “well tolerated”.

Question: What about the “subjects with application site dermatitis” value (Safety assessments [3]; [7]) of the same molecule?
Answer: Its value is 31.4%.

Question: And the “subjects with moderate treatment-related headache” value (Safety assessments [3]; [7])?
Answer: Its value is 11.4%.

Question: And the “number of AEs” value (Safety assessments [3]; [8])?
Answer: The value was 194 events.

Question: What about the “subjects with AEs” value (Safety assessments [3]; [8]) of the same molecule?
Answer: Its value is 91.4%.

Question: And the “subjects reporting AEs related to eliglustat” value (Safety assessments [3]; concomitant dosing with paroxetine, N = 35)?
Answer: The value was 65.7%.

Question: What about the “subjects reporting AEs possibly related to both eliglustat and paroxetine” value (Safety assessments [3]; concomitant dosing, N = 35) of the same molecule?
Answer: The value was 65.7%.

Question: What about the “subjects reporting treatment-related AEs” value (Safety assessments [3]; following a single dose of eliglustat, Day 1, N = 36) of the same molecule?
Answer: Its value is 5.6%.

Question: What about the “subjects with moderate gastritis” value (Safety assessments [3]; following multiple-dose eliglustat) of the same molecule?
Answer: The value was 5.6%.

Question: And the “subjects who discontinued treatment due to AEs” value (Safety assessments [3]; gastritis (eliglustat alone), dizziness and nausea, nausea and panic attack (concomitant dosing))?
Answer: Its value is 8.3%.

Question: What about the “subjects with moderate treatment-related headache” value (Safety assessments [3]; multiple-dose eliglustat) of the same molecule?
Answer: Its value is 2.8%.

Question: What about the “number of AEs” value (Safety assessments [3]; [9]) of the same molecule?
Answer: Its value is 31 events.

Question: And the “subjects with AEs” value (Safety assessments [3]; [9])?
Answer: Its value is 41.7%.

Question: What about the “subjects reporting treatment-related AEs” value (Safety assessments [3]; multiple-dose eliglustat, Days 2 to 8, N = 36) of the same molecule?
Answer: Its value is 27.8%.

Question: What about the “Any adverse event (AE), number of events” value (Safety assessments [3]; [10]) of the same molecule?
Answer: The value was 233 N.

Question: And the “Any adverse event (AE), number of subjects” value (Safety assessments [3]; [10])?
Answer: The value was 33 (91.7%) N (%).

Question: And the “Any treatment-related AE, number of events” value (Safety assessments [3]; [10])?
Answer: The value was 155 N.

Question: What about the “Any treatment-related AE, number of subjects” value (Safety assessments [3]; [10]) of the same molecule?
Answer: Its value is 26 (72.2%) N (%).

Question: What about the “Discontinuations due to AE, number of events” value (Safety assessments [3]; [10]) of the same molecule?
Answer: Its value is 5 N.

Question: And the “Discontinuations due to AE, number of subjects” value (Safety assessments [3]; [10])?
Answer: Its value is 3 (8.3%) N (%).

Question: What about the “Serious AEs, number of events” value (Safety assessments [3]; [10]) of the same molecule?
Answer: Its value is 0 N.

Question: What about the “Serious AEs, number of subjects” value (Safety assessments [3]; [10]) of the same molecule?
Answer: The value was 0 (0.0%) N (%).

Question: What about the “Severe AEs, number of events” value (Safety assessments [3]; [10]) of the same molecule?
Answer: The value was 0 N.

Question: And the “Severe AEs, number of subjects” value (Safety assessments [3]; [10])?
Answer: The value was 0 (0.0%) N (%).

Question: What about the “increase in eliglustat AUC0-τ compared to eliglustat alone” value [4, 11] of the same molecule?
Answer: The value was 8.4 fold.

Question: What about the “increase in eliglustat Cmax compared to eliglustat alone” value [4, 11] of the same molecule?
Answer: The value was 7.0 fold.

Question: What about the “increase in eliglustat AUC0-τ (exposure) compared to eliglustat alone” value [4, 12] of the same molecule?
Answer: The value was 8.9 fold.

Question: And the “increase in eliglustat Cmax compared to eliglustat alone” value [4, 12]?
Answer: Its value is 7.3 fold.

Question: What about the “Ratio (%) of geometric least squares mean, AUC0-t” value ([4]; all subjects, multiple dose, test 30 mg paroxetine oral QD + 84 mg eliglustat oral BID (N = 33) vs reference 84 mg eliglustat oral BID alone (N = 34), 0 to 12 h) of the same molecule?
Answer: The value was 8.93%.

Question: What about the “Ratio (%) of geometric least squares mean, Cmax” value ([4]; all subjects, multiple dose, test 30 mg paroxetine oral QD + 84 mg eliglustat oral BID (N = 33) vs reference 84 mg eliglustat oral BID alone (N = 36)) of the same molecule?
Answer: The value was 7.31%.

Question: And the Tmax ([4]; eliglustat 84 mg BID, Days 2 to 8, all (N = 36), median (minimum, maximum))?
Answer: Its Tmax is 2.0 (0.5–3.0) h.

Question: And the Tmax ([4]; human, plasma, oral, 84 mg)?
Answer: The Tmax was 2 h.

Question: And the half-life ([4]; human, plasma, oral, 84 mg)?
Answer: Its half-life is 4.2 h.

Question: And the AUC ([4]; human, plasma, oral, 84 mg, eliglustat 84 mg BID, Days 2 to 8, CYP2D6 EMs only (N = 33), 0 to 12 h)?
Answer: Its AUC is 120 ng·h/mL.

Question: And the AUC ([4]; human, plasma, oral, 84 mg, eliglustat 84 mg BID, Days 2 to 8, all (N = 34), 0 to 12 h)?
Answer: The AUC was 120 ng·h/mL.

Question: What about the AUC(0-inf) ([4]; human, plasma, oral, 84 mg, eliglustat 84 mg single dose, Day 1, CYP2D6 EMs only (N = 28)) of the same molecule?
Answer: The AUC(0-inf) was 77.4 ng·h/mL.

Question: And the AUC(0-inf) ([4]; human, plasma, oral, 84 mg, eliglustat 84 mg single dose, Day 1, all (N = 30))?
Answer: The AUC(0-inf) was 78.1 ng·h/mL.

Question: What about the Cmax ([4]; human, plasma, oral, 84 mg, eliglustat 84 mg BID, Days 2 to 8, CYP2D6 EMs only (N = 33)) of the same molecule?
Answer: Its Cmax is 19.4 ng/mL.

Question: And the Cmax ([4]; human, plasma, oral, 84 mg, eliglustat 84 mg BID, Days 2 to 8, all (N = 36))?
Answer: The Cmax was 19.3 ng/mL.

Question: What about the Cmax ([4]; human, plasma, oral, 84 mg, eliglustat 84 mg single dose, Day 1, CYP2D6 EMs only (N = 33)) of the same molecule?
Answer: The Cmax was 10.9 ng/mL.

Question: And the Cmax ([4]; human, plasma, oral, 84 mg, eliglustat 84 mg single dose, Day 1, all (N = 36))?
Answer: Its Cmax is 10.7 ng/mL.

Question: What about the AUC ([4]; human, plasma, oral, eliglustat 84 mg BID + paroxetine 30 mg QD, Days 9 to 18, CYP2D6 EMs only (N = 30), 0 to 12 h) of the same molecule?
Answer: Its AUC is 847 ng·h/mL.

Question: And the Cmax ([4]; human, plasma, oral, eliglustat 84 mg BID + paroxetine 30 mg QD, Days 9 to 18, CYP2D6 EMs only (N = 30))?
Answer: The Cmax was 110 ng/mL.

Question: And the Cmax ([4]; human, plasma, oral, eliglustat 84 mg BID + paroxetine 30 mg QD, Days 9 to 18, all (N = 33))?
Answer: The Cmax was 110 ng/mL.
